Source: ChEMBL document CHEMBL4138078, “Structure-based virtual screening and optimization of modulators targeting Hsp90-Cdc37 interaction” (Eur J Med Chem, 2017)
Calls of active or inactive are those of the source. The rule behind the calls is not given here.

Experiments:
Homo sapiens [1] = organism: Homo sapiens; assay: Inhibition of full length His-tagged HSP90/GST-tagged Cdc37 (unknown origin) interaction at 100 uM after 1 hr by HTRF assay relative to control
How it was run: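 HTRF assay using His-tagged full-length Hsp90 and GST-tagged Cdc37 M, each 250 nM final, in PBS with an extra 400 mM KF, pH 7.4. Compound incubated 1 h at 37 °C. Anti-GST-Cryptate and anti-6His-XL665 then added, 0.5 h at 37 °C. Ex 320 nm; ratio = (665/620 nm) × 10000. No-compound negative control and reagent-only blank.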

MCF7 = assay: Antiproliferative activity against human MCF7 cells after 72 hrs by MTT assay; format: functional, cell-based; details: MCF7, 72 h
How it was run: (§1)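 Cells seeded at 10000/well and left 24 h, then exposed to compounds in DMSO (200 μM down to 0.823 μM, three-fold steps) for 72 h at 37 °C. Viability was read by MTT (5 mg/mL in PBS) with formazan dissolved in DMSO, OD at 490 nm. IC50 was taken from parallel experiments as mean ± SD. Media: MCF-7 in MEM, SKBR-3 in RPMI-1640, A549 in F12K, each with 10% FCS.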

A549 = assay: Antiproliferative activity against human A549 cells after 72 hrs by MTT assay; format: functional, cell-based; details: A549, 72 h; how it was run: as §1
SK-BR-3 = assay: Antiproliferative activity against human SKBR3 cells after 72 hrs by MTT assay; format: functional, cell-based; details: SK-BR-3, 72 h; how it was run: as §1
[2] = Inhibition of full length His-tagged HSP90/GST-tagged Cdc37 (unknown origin) interaction after 1 hr by HTRF assay; parameters: species or system Homo sapiens
How it was run: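 Final 250 nM each of His-Hsp90 (full length) and GST-Cdc37 M in PBS with extra 400 mM KF, pH 7.4. Compound added (300 μM to 1.23 μM, three-fold steps), 1 h at 37 °C. Anti-GST-cryptate and anti-6His-XL665 added, 0.5 h at 37 °C. TR-FRET read at ex 320 nm, em 665/620 nm, ratio ×10000. No-compound and reagent-only controls included.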

Homo sapiens [3] = organism: Homo sapiens; assay: Inhibition of full length His-tagged HSP90/GST-tagged Cdc37 (unknown origin) interaction at 10 uM after 1 hr by HTRF assay relative to control
Homo sapiens [4] = organism: Homo sapiens; assay: Inhibition of N-terminal GST-tagged HSP90/Cdc37 (unknown origin) interaction expressed in Escherichia coli preincubated with Cdc37 for 1 hr followed by addition to HSP90 by GST-pull down assay
How it was run: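 Pull-down with 10 μg GST-Hsp90 N-terminal domain immobilised as bait on glutathione resin spin columns. Compound incubated with Cdc37 for 1 h at 37 °C, then added to the columns. Loading buffer 25 mM Tris, 0.15 M NaCl, pH 7.2; elution with extra 10 mM reduced glutathione; spins 1 min at 1,000 × g, 4 °C. Eluate analysed by SDS-PAGE and anti-GST/anti-His western blot.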

Heat shock protein HSP90 [5] = target: T1, Heat shock protein HSP90 (Homo sapiens, UniProt P07900+P08238); assay: Inhibition of N-terminal GST-tagged HSP90 ATPase activity (unknown origin) expressed in Escherichia coli at 100 uM after 1 hr in presence of ATP by spectrophotometric assay relative to control
How it was run: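 ADP Hunter Plus ADP-detection kit. Compound at 100 μM final in 15 mM HEPES, 20 mM NaCl, 1 mM EDTA, 10 mM MgCl2, 0.02% Tween20, pH 7.4. Mixed in equal volumes with Hsp90 (5 μM) and ATP (100 μM), 1 h at 37 °C. Detection reagents A and B added, 30 min at room temperature; ex 540/em 620 nm. Protein-free background; no-ligand wells set as 100% activity.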

Heat shock protein HSP90 [6] = target: T1, Heat shock protein HSP90; assay: Inhibition of GA-FITC binding to N-terminal GST-tagged HSP90 (unknown origin) expressed in Escherichia coli at 100 uM after 30 mins fluorescence polarization assay relative to control
Heat shock protein HSP90 [7] = target: T1, Heat shock protein HSP90; assay: Binding affinity to N-terminal GST-tagged HSP90 (unknown origin) expressed in Escherichia coli by biolayer interferometry analysis

SMILES	inhibition (Homo sapiens [1])	other results
COc1ccc(C(=O)Nc2ccccc2C(=O)NCCCCO)cc1OC	19.3%	–
CCCOC(=O)c1ccc(Oc2c(C)oc3c(CN4CCN(CCO)CC4)c(O)ccc3c2=O)cc1	< 10%	–
C=C1[C@@H](C(=O)Nc2ccc(NS(=O)(=O)c3ccc(C)cc3)cc2)[C@@H]1C(=O)Nc1ccc(NS(=O)(=O)c2ccc(C)cc2)cc1	< 10%	–
CC(=O)Nc1ccc(C(=O)OCCOC(=O)C2=C(C)NC(C)=C(C(=O)OCCNC(=O)c3ccccc3O)[C@H]2c2cccc([N+](=O)[O-])c2)cc1	< 10%	–
COc1ccc(CCNc2cc(N3CCN(CCO)CC3)ccc2[N+](=O)[O-])cc1OC	30.7%	IC50 (MCF7): > 100 µM; IC50 (A549): > 100 µM; IC50 (SK-BR-3): 84.6 µM; IC50 [2]: 296 µM
O=C(CCC(=O)Nc1ccc(S(=O)(=O)Nc2ccccc2)cc1)Nc1ccc(S(=O)(=O)Nc2ccccc2)cc1	49.6%	–
CCOc1cc(CNc2ccc(N3CCOCC3)c(C(=O)OC)c2)cc(Cl)c1OCC(N)=O	< 10%	–
Cc1cc(C)c(NS(=O)(=O)c2ccc(NC(=O)CCCCC(=O)Nc3ccc(S(=O)(=O)Nc4c(C)cc(C)cc4C)cc3)cc2)c(C)c1	21.5%	–
Cn1c(SCC(=O)Nc2ccc3nc(SCC(=O)c4ccc(Cl)cc4)sc3c2)nnc1-c1ccc(N)cc1	< 10%	–
COC(=O)c1cc(NCc2cc(Cl)c(OCC(N)=O)c(OC)c2)ccc1N1CCOCC1	< 10%	–
O=C1NCCCC[C@H]1N[C@@H]1CC(=O)N(c2ccc(N3C(=O)C[C@@H](N[C@@H]4CCCCNC4=O)C3=O)cc2)C1=O	< 10%	–
NC(=O)C1CCN(C[C@H](O)COc2ccc(OC[C@@H](O)CN3CCC(C(N)=O)CC3)cc2)CC1	< 10%	–
Cc1cc(NS(=O)(=O)c2ccc(NC(=O)c3ccc(C(=O)Nc4ccc(S(=O)(=O)Nc5cc(C)on5)cc4)cc3)cc2)no1	inactive	–
CO[C@H]1/C=C\C=C(/C)C(=O)NC2=CC(=O)C(NCCN(C)C)=C(C[C@@H](C)C[C@H](OC)[C@H](O)[C@@H](C)/C=C(\C)[C@@H]1OC(N)=O)C2=O (stereo in doubt)	–	inhibition (Homo sapiens [3]): inactive
O=C(CC(=O)Nc1ccc(S(=O)(=O)Nc2ccccc2)cc1)Nc1ccc(S(=O)(=O)Nc2ccccc2)cc1	30.4%	–
COc1ccc(-c2c(C)oc3cc(OCCN4CCN(CCO)CC4)ccc3c2=O)cc1OC	< 10%	–
Cc1cc(NS(=O)(=O)c2ccc(NC(=O)CC(=O)Nc3ccc(S(=O)(=O)Nc4cc(C)on4)cc3)cc2)no1	65.6 to 66%	–
Cc1ccnc(NS(=O)(=O)c2ccc(NC(=O)c3cccc(C(=O)Nc4ccc(S(=O)(=O)Nc5nccc(C)n5)cc4)c3)cc2)n1	< 10%	–
Cc1noc(NS(=O)(=O)c2ccc(NC(=O)CC(=O)Nc3ccc(S(=O)(=O)Nc4onc(C)c4C)cc3)cc2)c1C	< 10%	–
CCOC(=O)c1cccc(NC(=O)CSc2nnc(-c3ccc(O)cc3)n2Cc2ccccc2)c1	14.1%	–
O[C@H](COc1ccc(OC[C@H](O)CN2CCN(c3cccc(Cl)c3)CC2)cc1)CN1CCN(c2cccc(Cl)c2)CC1	47.6%	IC50 (MCF7): 89.2 µM; IC50 (A549): > 100 µM; IC50 (SK-BR-3): > 100 µM; IC50 [2]: 128 µM
COc1ccc([C@H](CC(=O)O)NC(=O)CCc2c(C)c3ccc(O)cc3oc2=O)cc1OC	< 10%	–
COc1ccc(S(=O)(=O)N(CC(=O)N/N=C/c2ccc(OCC(N)=O)cc2)c2ccccc2)cc1	< 10%	–

SMILES	inhibition (Homo sapiens [1])	other results
COc1cc(/C=C2\SC(=S)N(CCCCCCN3C(=O)/C(=C\c4ccc(O)c(OC)c4)SC3=S)C2=O)ccc1O	17%	–
CC1=C(C(=O)OCCNC(=O)c2ccc(O)cc2)[C@@H](c2cccc([N+](=O)[O-])c2)C(C(=O)OCCNC(=O)c2ccccc2O)=C(C)N1	< 10%	–
O=C(CCC(=O)Nc1ccc(S(=O)(=O)Nc2ccccn2)cc1)Nc1ccc(S(=O)(=O)Nc2ccccn2)cc1	< 10%	–
Cc1cc(NS(=O)(=O)c2ccc(NC(=O)CCCCC(=O)Nc3ccc(S(=O)(=O)Nc4cc(C)on4)cc3)cc2)no1	20.7%	–
CS(=O)(=O)N(CC(=O)N/N=C/c1ccc(OCC(=O)Nc2ccc(F)cc2)cc1)c1ccc(Cl)c(Cl)c1	< 10%	–
C[C@H](O)c1ccc(-c2ccc(CNCCCSc3nnnn3-c3ccccc3)o2)cc1	< 10%	–
CCOC(=O)C1=C(CSc2nc3c(cc2C#N)CN(C)CC3)OC(N)=C(C#N)C1c1ccncc1 (stereo not drawn)	< 10%	–
NC(=O)COc1ccc(/C=N/NC(=O)[C@H]2CCCN2S(=O)(=O)c2ccc(Cl)cc2)cc1	< 10%	–
O=C(CCC(=O)Nc1ccc(S(=O)(=O)Nc2ncccn2)cc1)Nc1ccc(S(=O)(=O)Nc2ncccn2)cc1	< 10%	–
CCOC(=O)c1c(C)n(Cc2ccccc2)c2ccc(OC[C@H](O)CN3CCN(CCO)CC3)cc12	< 10%	–
CCOc1ccc(C(=O)C2=C(O)C(=O)N(CCOCCO)[C@@H]2c2cccc(OC)c2)cc1	< 10%	–
COc1ccccc1N(CC(=O)N/N=C/c1ccc(OCC(=O)Nc2ccccc2Cl)cc1)S(=O)(=O)c1ccc(C)cc1	13.6%	–
Cc1cc(NS(=O)(=O)c2ccc(NC(=O)CCC(=O)Nc3ccc(S(=O)(=O)Nc4cc(C)on4)cc3)cc2)no1	69.8 to 70%	–
Cc1ccnc(NS(=O)(=O)c2ccc(NC(=O)CCC(=O)Nc3ccc(S(=O)(=O)Nc4nccc(C)n4)cc3)cc2)n1	< 10%	–
COc1ccc(NS(=O)(=O)c2ccc(NC(=O)CCC(=O)Nc3ccc(S(=O)(=O)Nc4ccc(OC)nn4)cc3)cc2)nn1	< 10%	–
Cn1nccc1NS(=O)(=O)c1ccc(NC(=O)CC(=O)Nc2ccc(S(=O)(=O)Nc3ccnn3C)cc2)cc1	50.9%	–
O=C(CCC(=O)Nc1ccc(S(=O)(=O)Nc2nccs2)cc1)Nc1ccc(S(=O)(=O)Nc2nccs2)cc1	< 10%	–
Cc1noc(NS(=O)(=O)c2ccc(NC(=O)CCC(=O)Nc3ccc(S(=O)(=O)Nc4onc(C)c4C)cc3)cc2)c1C	48.7%	–
COc1cccc(C(c2c(N)nc(SCC(N)=O)[nH]c2=O)c2c(N)nc(SCC(N)=O)[nH]c2=O)c1	14.3%	–
Cc1cc(NS(=O)(=O)c2ccc(NC(=O)CCCC(=O)Nc3ccc(S(=O)(=O)Nc4cc(C)on4)cc3)cc2)no1	59.3%	inhibition (Homo sapiens [4]): Dose-dependent effect; inhibition (Heat shock protein HSP90 [5]): < 10%; inhibition (Heat shock protein HSP90 [6]): inactive; IC50 (MCF7): 66.9 µM; IC50 (A549): 75.3 µM; IC50 (SK-BR-3): 59.4 µM; IC50 [2]: 76.9 to 77 µM; Kd (Heat shock protein HSP90 [7]): 80.4 µM
CC/N=C1\S[C@H](CC(=O)Nc2cccc(NC(=O)C[C@@H]3S/C(=N/CC)N(CC)C3=O)c2)C(=O)C1CC (stereo partly drawn)	< 10%	–
CC.COc1ccc(NC(=O)C2=C(C)Nc3nc(CCCO)nn3[C@H]2c2ccc(OC)c(OC)c2)cc1	36.6%	inhibition (Heat shock protein HSP90 [5]): 45.7%; inhibition (Heat shock protein HSP90 [6]): inactive; IC50 (MCF7): > 100 µM; IC50 (A549): > 100 µM; IC50 (SK-BR-3): > 100 µM; IC50 [2]: 154 µM; Kd (Heat shock protein HSP90 [7]): > 100 µM
